In ChEMBL document CHEMBL1138502, “Discovery and biological evaluation of novel cyanoguanidine P2X(7) antagonists with analgesic activity in a rat model of neuropathic pain” (J Med Chem, 2009):

Key:
P2X purinoceptor 7 [1] = molecular target: T1, P2X purinoceptor 7 (Homo sapiens, UniProt Q99572); assay: Antagonist activity at human cloned P2X7 receptor expressed in HEK293 cells assessed as inhibition of calcium flux by FLIPR assay; type: functional, cell-based
T1 sequence (Q99572 whole entry): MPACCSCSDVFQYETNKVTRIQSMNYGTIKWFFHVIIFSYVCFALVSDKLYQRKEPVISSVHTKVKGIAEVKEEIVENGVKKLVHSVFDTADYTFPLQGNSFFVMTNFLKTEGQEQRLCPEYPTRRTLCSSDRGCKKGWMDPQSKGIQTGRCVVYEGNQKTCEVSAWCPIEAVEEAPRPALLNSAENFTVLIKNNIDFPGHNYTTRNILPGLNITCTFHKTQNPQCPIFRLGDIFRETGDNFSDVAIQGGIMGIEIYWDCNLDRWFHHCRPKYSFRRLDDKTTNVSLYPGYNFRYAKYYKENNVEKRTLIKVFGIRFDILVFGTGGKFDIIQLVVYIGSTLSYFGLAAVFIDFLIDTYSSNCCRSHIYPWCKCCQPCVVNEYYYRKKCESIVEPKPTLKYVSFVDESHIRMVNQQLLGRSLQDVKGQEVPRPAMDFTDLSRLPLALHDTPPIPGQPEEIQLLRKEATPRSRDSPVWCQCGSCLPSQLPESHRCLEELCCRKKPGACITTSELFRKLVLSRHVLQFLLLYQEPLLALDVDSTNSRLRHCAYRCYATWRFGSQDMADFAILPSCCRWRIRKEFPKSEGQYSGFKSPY
Method in brief: (§1)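 Calcium influx read on a fluorometric imaging plate reader with Fluo-4 as the calcium-sensing dye. The P2X7 agonist was benzoylbenzoic ATP (BzATP). pIC50 values are the mean of two experiments unless otherwise indicated; some values are the mean of more than two experiments, with standard deviation shown.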

P2X purinoceptor 7 [2] = molecular target: T2, P2X purinoceptor 7 (Rattus norvegicus, UniProt Q64663); assay: Antagonist activity at rat cloned P2X7 receptor expressed in HEK293 cells assessed as inhibition of calcium flux by FLIPR assay; type: functional, cell-based; method in brief: as §1
T2 sequence (Q64663 whole entry): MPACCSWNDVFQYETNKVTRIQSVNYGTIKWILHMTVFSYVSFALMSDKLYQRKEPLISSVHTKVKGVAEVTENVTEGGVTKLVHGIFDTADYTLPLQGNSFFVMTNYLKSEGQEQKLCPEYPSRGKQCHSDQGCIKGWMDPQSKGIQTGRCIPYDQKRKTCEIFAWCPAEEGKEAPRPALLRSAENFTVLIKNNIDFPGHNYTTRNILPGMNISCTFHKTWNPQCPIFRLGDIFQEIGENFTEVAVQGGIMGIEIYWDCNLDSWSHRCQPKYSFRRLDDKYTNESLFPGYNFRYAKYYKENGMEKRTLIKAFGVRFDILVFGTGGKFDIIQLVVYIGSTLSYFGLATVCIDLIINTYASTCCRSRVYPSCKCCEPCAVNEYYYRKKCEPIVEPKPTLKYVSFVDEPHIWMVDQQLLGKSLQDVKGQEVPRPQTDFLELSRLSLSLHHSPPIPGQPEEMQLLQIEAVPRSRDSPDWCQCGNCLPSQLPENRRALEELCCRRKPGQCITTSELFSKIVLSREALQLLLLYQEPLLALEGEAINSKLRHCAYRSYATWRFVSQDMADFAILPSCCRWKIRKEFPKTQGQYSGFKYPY

Compound	IC50 (P2X purinoceptor 7 [1]) [nM]	IC50 (P2X purinoceptor 7 [2]) [nM]
COc1ccc(CC(=O)NC(N=C(NC#N)Nc2cc(Cl)ccc2F)C(C)(C)C)cc1OC (centres undefined)	79.4	20
COc1ccc(CC(=O)NC(N=C(NC#N)Nc2cccc(C)c2)C(C)(C)C)cc1OC (centres undefined)	1000	39.8
COc1ccc(CC(=O)NC(N/C(=N/C#N)Nc2c(F)cccc2F)C(C)(C)C)cc1OC (centres undefined)	200	31.6
COc1ccc(CC(=O)NC(N=C(NC#N)Nc2ccccc2F)C(C)(C)C)cc1OC (centres undefined)	200	12.6
COc1ccc(C(=O)NC(N=C(NC#N)Nc2ccccc2C)C(C)(C)C)cc1 (centres undefined)	7940	2510
CC(C)(C)C(NC(=O)CCCc1cccnc1)N/C(=N/C#N)Nc1cccc2ncccc12 (centres undefined)	100	39.8
O=C(CC12CC3CC(CC(C3)C1)C2)Nc1ccc2[nH]ncc2c1	158	501
COc1cc(OC)cc(C(=O)NC(N=C(NC#N)Nc2ccccc2C)C(C)(C)C)c1 (centres undefined)	2510	794
COc1ccc(CC(=O)NC(N/C(=N/C#N)Nc2cccnc2C)C(C)(C)C)cc1OC (centres undefined)	251	158
COc1ccc(CC(=O)NC(N/C(=N/C#N)Nc2ccc(F)cc2F)C(C)(C)C)cc1OC (centres undefined)	251	10
COc1ccc(C(=O)NC(N=C(NC#N)Nc2ccccc2C)C(C)(C)C)cc1OC (centres undefined)	5010	631
COc1ccc(CCC(=O)NC(N/C(=N/C#N)Nc2ccccc2C)C(C)(C)C)cc1 (centres undefined)	398	251
COc1ncccc1NC(=NC#N)NC(NC(=O)c1ccc(Cl)cc1)C(C)(Cl)Cl (centres undefined)	63.1	50.1
COc1cc(CC(=O)NC(N/C(=N/C#N)Nc2ccccc2C)C(C)(C)C)cc(OC)c1 (centres undefined)	251	63.1
Cc1ccccc1N/C(=N\C#N)NC(NC(=O)Cc1ccccc1)C(C)(C)C (centres undefined)	31600	316
COc1ccc(CC(=O)NC(N/C(=N/C#N)Nc2ccccc2C)C(C)(C)C)cc1 (centres undefined)	63.1	31.6
COc1ccc(CC(=O)NC(N=C(NC#N)Nc2ccc(F)c(F)c2)C(C)(C)C)cc1OC (centres undefined)	794	50.1
CCCCCC(=O)NC(N=C(NC#N)Nc1ccccc1C)C(C)(C)C (centres undefined)	794	31.6
COc1ccc(CCC(=O)NC(N=C(NC#N)Nc2ccccc2C)C(C)(C)C)cc1OC (centres undefined)	200	316
COc1ccc(CC(=O)NC(N=C(NC#N)Nc2cccc(F)c2)C(C)(C)C)cc1OC (centres undefined)	3160	79.4

More lines, now with the values ahead:

IC50 (P2X purinoceptor 7 [1]) [nM]	IC50 (P2X purinoceptor 7 [2]) [nM]	Compound
50.1	20	COc1cc(OC)cc(C(=O)NC(NC(=NC#N)Nc2cccnc2OC)C(C)(Cl)Cl)c1 (centres undefined)
31.6	7.94	COc1ccc(CC(=O)NC(NC(=NC#N)Nc2cccnc2OC)C(C)(Cl)Cl)cc1OC (centres undefined)
31.6	12.6	COc1ccc(N/C(=N\C#N)NC(NC(=O)Cc2ccc(OC)c(OC)c2)C(C)(C)C)c(OC)n1 (centres undefined)
39.8	6.31	CC(C)(C)C(NC(=O)Cc1ccc(C#N)cc1)N/C(=N/C#N)Nc1cccc2ncccc12 (centres undefined)
63.1	7.94	COc1ccc(CC(=O)NC(NC(=NC#N)Nc2ccccc2Cl)C(C)(C)C)cc1OC (centres undefined)
50.1	100	COc1ccc(CCCC(=O)NC(N/C(=N/C#N)Nc2cccnc2C)C(C)(C)C)cc1 (centres undefined)
20	31.6	CSc1ccc(CC(=O)NC(N=C(NC#N)Nc2cccnc2C)C(C)(C)C)cc1 (centres undefined)
63.1	50.1	Cc1ncccc1NC(=NC#N)NC(NC(=O)CCCCc1ccccc1)C(C)(C)C (centres undefined)
63.1	126	CC(Cl)(Cl)C(NC(=O)c1ccc(Cl)cc1)NC(=NC#N)Nc1cccnc1Cl (centres undefined)
63.1	3.16	COc1ccc(CC(=O)NC(N=C(NC#N)Nc2cc(C)ccc2C)C(C)(C)C)cc1OC (centres undefined)
31.6	31.6	CC(C)(C)C(NC(=O)Cc1cccc2ccccc12)NC(=NC#N)Nc1cccc2ncccc12 (centres undefined)
31.6	7.94	CSc1ccc(CC(=O)NC(N=C(NC#N)Nc2ccccc2C)C(C)(C)C)cc1 (centres undefined)
